Assay results reported in ChEMBL document CHEMBL4715843, “NO-releasing STAT3 inhibitors suppress BRAF-mutant melanoma growth” (Eur J Med Chem, 2020).
Activity calls are given as the source filed them. No cut-off for these calls is given here.

Assays:
LOX IMVI = experiment: Anticancer activity against human LOX IMVI cells assessed as cell growth inhibition at 10 uM measured after 48 hrs by SRB assay relative to control; type: functional; settings: read-out: GI
Method in brief: (§1)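 NCI 60-cell-line screen. Cells in RPMI with 5% FBS were plated at 5,000–40,000 cells/well by doubling time and preincubated 24 h at 37 °C. Compound was added at a single 10 µM for 48 h, then cells were fixed with cold TCA (10% final) and stained with 0.4% SRB. Absorbance at 515 nm gave percent growth versus untreated control and time-zero cells.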

IGROV-1 = experiment: Anticancer activity against human IGROV-1 cells assessed as cell growth inhibition at 10 uM measured after 48 hrs by SRB assay relative to control; type: functional; settings: read-out: GI; method in brief: as §1
MCF-10A = experiment: Cytotoxicity against human MCF-10A cells assessed as inhibition of cell proliferation by MTS assay; type: cell-based; settings: Homo sapiens, MCF-10A; read-out: IC50
[1] = Drug metabolism in pH 7.4 phosphate buffer assessed as nitric oxide release at 100 uM measured after 2 hrs by Griess reagent based colorimetric method
Method in brief: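 Compound at 100 µM was held at room temperature in pH 7.4 phosphate buffer with 5 mM DTT and 2% DMSO for 2 or 48 h. Griess reagent was added, and after 30 min absorbance was read at 548 nm. NO release (mol NO/mol compound) was derived from a sodium nitrite calibration curve.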

[2] = biological target: Signal transducer and activator of transcription 1-alpha/beta (Homo sapiens) (UniProt P42224); experiment: Inhibition of STAT1 phosphorylation at Y701 residues in human A-375 cells at 50 uM after 20 hrs by Western blotting analysis; type: cell-based
Chain of Signal transducer and activator of transcription 1-alpha/beta (Homo sapiens) (P42224 whole entry): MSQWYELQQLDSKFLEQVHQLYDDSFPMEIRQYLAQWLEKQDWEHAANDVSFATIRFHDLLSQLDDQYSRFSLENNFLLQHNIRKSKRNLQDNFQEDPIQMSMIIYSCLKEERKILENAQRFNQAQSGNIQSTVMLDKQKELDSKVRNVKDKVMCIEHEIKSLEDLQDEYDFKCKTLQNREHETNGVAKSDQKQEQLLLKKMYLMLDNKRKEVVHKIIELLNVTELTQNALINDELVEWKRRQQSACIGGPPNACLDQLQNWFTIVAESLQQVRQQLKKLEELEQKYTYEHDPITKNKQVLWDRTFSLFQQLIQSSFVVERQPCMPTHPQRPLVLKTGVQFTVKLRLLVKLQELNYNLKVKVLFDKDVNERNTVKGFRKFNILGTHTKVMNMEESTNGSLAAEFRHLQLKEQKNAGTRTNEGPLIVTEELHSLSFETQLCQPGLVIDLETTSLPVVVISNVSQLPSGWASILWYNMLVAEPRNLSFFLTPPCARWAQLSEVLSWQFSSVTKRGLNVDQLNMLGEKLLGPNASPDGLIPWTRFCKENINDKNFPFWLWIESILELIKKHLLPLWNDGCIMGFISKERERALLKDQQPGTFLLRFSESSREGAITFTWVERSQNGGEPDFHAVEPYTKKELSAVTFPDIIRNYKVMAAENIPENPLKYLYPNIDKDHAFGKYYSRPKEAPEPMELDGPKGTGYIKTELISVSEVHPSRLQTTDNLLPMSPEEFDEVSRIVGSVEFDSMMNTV
Method in brief: (§2)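 A375 cells exposed to a dose range of inhibitor for 20 h (overnight), up to 50 µM; lysates immunoblotted for phospho-STAT1 Y701, phospho-STAT5 Y694 and phospho-STAT6 Y641, with actin and/or vinculin as loading controls.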

[3] = biological target: Signal transducer and activator of transcription 5A (Homo sapiens) (UniProt P42229); experiment: Inhibition of STAT5 phosphorylation at Y694 residues in human A-375 cells at 50 uM after 20 hrs by Western blotting analysis; type: cell-based; method in brief: as §2
Chain of Signal transducer and activator of transcription 5A (Homo sapiens) (P42229 whole entry): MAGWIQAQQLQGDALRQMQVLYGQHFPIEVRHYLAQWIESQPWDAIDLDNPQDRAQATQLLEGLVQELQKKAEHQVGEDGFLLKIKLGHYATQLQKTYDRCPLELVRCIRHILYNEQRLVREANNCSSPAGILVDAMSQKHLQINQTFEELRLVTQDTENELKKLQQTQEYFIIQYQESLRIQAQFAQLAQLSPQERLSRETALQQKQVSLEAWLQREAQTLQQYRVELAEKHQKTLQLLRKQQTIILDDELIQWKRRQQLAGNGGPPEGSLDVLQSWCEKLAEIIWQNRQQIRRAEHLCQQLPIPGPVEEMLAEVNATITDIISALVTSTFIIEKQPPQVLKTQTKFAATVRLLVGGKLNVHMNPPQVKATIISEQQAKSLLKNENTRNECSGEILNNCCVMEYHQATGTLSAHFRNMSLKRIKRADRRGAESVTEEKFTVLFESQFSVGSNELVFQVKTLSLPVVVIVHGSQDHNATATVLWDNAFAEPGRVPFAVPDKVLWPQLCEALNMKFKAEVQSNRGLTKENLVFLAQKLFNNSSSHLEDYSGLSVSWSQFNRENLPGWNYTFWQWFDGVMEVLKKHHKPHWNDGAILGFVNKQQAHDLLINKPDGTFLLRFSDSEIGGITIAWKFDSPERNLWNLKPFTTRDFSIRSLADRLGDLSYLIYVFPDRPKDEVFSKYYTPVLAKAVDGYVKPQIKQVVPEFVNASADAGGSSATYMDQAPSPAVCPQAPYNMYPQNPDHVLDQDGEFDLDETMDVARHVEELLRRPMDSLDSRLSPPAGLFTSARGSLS

A-375 [4] = experiment: Inhibition of colony formation in human A-375 cells measured over 10 days by crystal violet staining based assay; type: functional, cell-based; settings: dose 0.1-10 µM, time 10.0 day
Method in brief: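 A375 cells seeded at 2500/well in RPMI with 5% FBS, settled overnight, then given a dose series and grown 14 days (10 days in the results text). Fixed in 4% paraformaldehyde for 15 min, stained with 0.2% crystal violet in 20% methanol for 10 min, washed and imaged. Experiment run twice.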

[5] = Antiproliferative activity against human SB-590885-sensitive 451Lu cells assessed as reduction in cell viability measured after 48 hrs by MTS assay; type: functional
Method in brief: (§3)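 Melanoma lines were grown in RPMI-1640 with Glutamax at 37 °C and 5% CO2. The resistant 451 Lu-R and MEL 1617-R sublines were maintained with 1 µM PLX4720. Cells were incubated with vehicle or inhibitor over a dose range, and viability was read by MTS assay in triplicate.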

A-375 [6] = experiment: Cell cycle arrest in human A-375 cells assessed as increase in accumulation at G1-phase measured after 24 hrs by […]; type: functional, cell-based; settings: dose 10-25 µM
A-375 [7] = experiment: Cell cycle arrest in human A-375 cells assessed as accumulation at G1-phase at 10 uM measured after 24 hrs by […] (reference value: 55.5 to 56.2%); type: functional
A-375 [8] = experiment: Cell cycle arrest in human A-375 cells assessed as accumulation at S-phase at 10 uM measured after 24 hrs by […] (reference value: 33.6 to 33.7%); type: functional
A-375 [9] = experiment: Cell cycle arrest in human A-375 cells assessed as accumulation at G2-phase at 10 uM measured after 24 hrs by […] (reference value: 9.14 to 10.5%); type: functional
A-375 [10] = experiment: Cell cycle arrest in human A-375 cells assessed as accumulation at S-phase at 25 uM measured after 24 hrs by […] (reference value: 33.6 to 33.7%); type: functional
A-375 [11] = experiment: Cell cycle arrest in human A-375 cells assessed as accumulation at G2-phase at 25 uM measured after 24 hrs by […] (reference value: 9.14 to 10.5%); type: functional
A-375 [12] = experiment: Up regulation of p27kip1 expression in human A-375 cells measured after 24 hrs by Western blot analysis; type: functional, cell-based; settings: dose 5-50 µM
Method in brief: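 A375 cells treated overnight (same as cell-cycle treatment, 24 h) with different doses, then lysed and immunoblotted for p27kip1, PAX3 and Cyclin D1.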

[13] = biological target: T1, Signal transducer and activator of transcription 3 (Homo sapiens, UniProt P40763); experiment: Inhibition of STAT3 in human SB-590885-sensitive 451Lu cells assessed as reduction in PAX3 expression measured after 12 hrs by Western blot analysis; settings: dose 10-25 µM
T1 sequence (P40763 whole entry): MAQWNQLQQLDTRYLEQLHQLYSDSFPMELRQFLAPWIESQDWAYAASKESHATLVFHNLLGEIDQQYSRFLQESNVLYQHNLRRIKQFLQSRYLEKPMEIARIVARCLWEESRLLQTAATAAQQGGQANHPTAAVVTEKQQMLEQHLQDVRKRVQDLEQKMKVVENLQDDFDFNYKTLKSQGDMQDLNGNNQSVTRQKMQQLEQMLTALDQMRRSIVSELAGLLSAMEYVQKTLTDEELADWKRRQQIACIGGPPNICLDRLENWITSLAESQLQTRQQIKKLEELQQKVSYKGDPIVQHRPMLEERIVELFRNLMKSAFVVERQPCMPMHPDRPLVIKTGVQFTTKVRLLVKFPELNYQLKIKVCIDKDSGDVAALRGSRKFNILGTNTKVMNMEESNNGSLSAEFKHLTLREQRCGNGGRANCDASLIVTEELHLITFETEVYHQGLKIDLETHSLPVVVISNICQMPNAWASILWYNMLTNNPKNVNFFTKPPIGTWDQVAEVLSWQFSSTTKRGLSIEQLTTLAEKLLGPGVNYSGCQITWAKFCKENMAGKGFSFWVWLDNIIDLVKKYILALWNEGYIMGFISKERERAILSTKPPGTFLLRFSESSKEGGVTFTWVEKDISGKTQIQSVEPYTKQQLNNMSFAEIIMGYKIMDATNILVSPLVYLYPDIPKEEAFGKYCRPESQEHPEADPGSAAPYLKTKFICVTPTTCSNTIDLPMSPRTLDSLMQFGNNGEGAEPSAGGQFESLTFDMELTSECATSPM
Method in brief: (§4)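 451 Lu and MEL 1617 pairs, sensitive and resistant; resistant lines maintained in RPMI with 1 µM PLX4720. Treated with 10 and 25 µM for 12 h versus DMSO. Lysates (60 µg protein, 10% SDS-PAGE) immunoblotted for Ser727- and Tyr705-phospho-STAT3, total STAT3, total PAX3, with actin.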

[14] = biological target: T1, Signal transducer and activator of transcription 3; experiment: Inhibition of STAT3 phosphorylation at S727 residue in human SB-590885-resistant MEL1617 cells at 10 to 25 uM measured after 12 hrs by Western blot analysis; type: cell-based; settings: dose 10-25 µM; method in brief: as §4
[15] = biological target: T1, Signal transducer and activator of transcription 3; experiment: Inhibition of STAT3 phosphorylation at Y705 residue in human SB-590885-sensitive MEL1617 cells at 10 to 25 uM measured after 12 hrs by Western blot analysis; type: cell-based; settings: dose 10-25 µM; method in brief: as §4
[16] = biological target: T1, Signal transducer and activator of transcription 3; experiment: Inhibition of STAT3 phosphorylation at S727 residue in human SB-590885-sensitive MEL1617 cells at 10 to 25 uM measured after 12 hrs by Western blot analysis; type: cell-based; settings: dose 10-25 µM; method in brief: as §4
[17] = biological target: T1, Signal transducer and activator of transcription 3; experiment: Inhibition of STAT3 in human SB-590885-resistant MEL1617 cells assessed as reduction in PAX3 expression at 10 to 25 uM measured after 12 hrs by Western blot analysis; type: cell-based; settings: dose 10-25 µM; method in brief: as §4
[18] = biological target: T1, Signal transducer and activator of transcription 3; experiment: Inhibition of STAT3 in human SB-590885-sensitive 451Lu cells assessed as reduction in STAT3 transcriptional activity measured after 12 hrs by Dual-luciferase reporter gene assay
Method in brief: (§5)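 Cells co-transfected with inducible STAT3-responsive firefly luciferase and constitutive Renilla luciferase constructs (40:1) using Lipofectamine 3000. After 48 h, dose series in DMSO vehicle applied for 12 h, followed by dual-luciferase readout. Firefly signal normalized to Renilla and compared with untreated cells. Run in triplicate; IC50 taken from dose–response curves.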

[19] = biological target: T1, Signal transducer and activator of transcription 3; experiment: Inhibition of STAT3 in human SB-590885-sensitive MEL1617 cells assessed as reduction in STAT3 transcriptional activity measured after 12 hrs by Dual-luciferase reporter gene assay; type: cell-based; method in brief: as §5
[20] = biological target: T1, Signal transducer and activator of transcription 3; experiment: Inhibition of STAT3 in human SB-590885-resistant MEL1617 cells assessed as reduction in STAT3 transcriptional activity measured after 12 hrs by Dual-luciferase reporter gene assay; type: cell-based; method in brief: as §5
[21] = Antiproliferative activity against human SB-590885-sensitive MEL1617 cells assessed as reduction in cell viability measured after 48 hrs by MTS assay; type: functional, cell-based; settings: MEL1617, 48 h; method in brief: as §3

inhibition [2]	inhibition [3]	inhibition [13]	inhibition [14]	inhibition [15]	inhibition [16]	inhibition [17]	Compound	inhibition of growth at 10 µM (LOX IMVI) [%]	inhibition of growth at 10 µM (IGROV-1) [%]	IC50 (MCF-10A) [µM]	Drug metabolism [1] [%]	inhibition (A-375 [4])	IC50 [5] [µM]	Activity (A-375 [6])	Activity (A-375 [7]) [%]	Activity (A-375 [8]) [%]	Activity (A-375 [9]) [%]	Activity (A-375 [10]) [%]	Activity (A-375 [11]) [%]	Activity (A-375 [12])	further results
inactive	inactive	Dose-dependent effect	Active	Active	Active	Active	C=CCn1c(SCC(=O)Nc2ccc(/C(C)=N\O)cc2)nnc1-c1cc(-c2ccc(Cl)cc2)nc2ccccc12	100	100	92.9	15	Dose-dependent effect	11.3	Dose-dependent effect	56.7	24.9	14.9	21.4	15.7	Dose-dependent effect	IC50 [18]: 7.9 µM; IC50 [19]: 21.4 µM; IC50 [20]: 15.6 µM; IC50 [21]: 46.1 µM
inactive	inactive	Dose-dependent effect	Active	Active	Active	Active	C=CCn1c(SCC(=O)Nc2ccc(/C(C)=N\O)cc2)nnc1-c1cc(-c2ccccc2)nc2ccccc12	76	76	100	15	Dose-dependent effect	1.77	Dose-dependent effect	63	18.8	14.9	12.3	11.2	Dose-dependent effect	IC50 [18]: 6.3 µM; IC50 [19]: 10.3 µM; IC50 [20]: 9.9 µM; IC50 [21]: 8.4 µM
